Bioassay records deposited in PubChem by several laboratories.
A selection: hits, their analogues and other compounds. The true share with any hit is near 5.1%.
APP 5'UTR act – activates APP 5'UTR luciferase reporter. AID 1276. SH-SY5Y APP 5'UTR luciferase reporter, luminescence; zero percent = DMSO vehicle wells. hit rate 1% among 190,000. activation, % at 2 µM;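 active means activation above a set limit, based on mean plus 3 SD of controls, cut at about 140% in these data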
STAT3 activator – increases IL-6 driven STAT3 reporter signal. U3A cells, IL-6 STAT3-luciferase reporter, luminescence; 100% = signal with IL-6 EC80 alone. activation (% of control), % at 5.6 µM. hit rate 0.91% among 190,000. AID 871;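 active means activation above the screen-wide mean of compound activation plus 3 SD, cut at about 130% in these data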
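Material: human STAT1-deficient U3A cells with stable STAT3-luciferase reporter / Probe or stimulus: IL-6 stimulus at 33 ng/mL final / Schedule: 1 h compound pre-exposure, 6 h IL-6 stimulation, 37 °C / Technique: luminescence / Read-out basis: percent of IL-6-only median luminescence / Control set: IL-6-only high control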
STAT3 inh – inhibitors of IL-6 induced STAT3 signaling | U3A cells, IL-6 STAT3-luciferase reporter, luminescence; host cell line lacks STAT1 | inhibition, % at 5.5 µM | hit rate 0.89% among 190,000 | AID 862;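 active means inhibition above the mean inhibition across all screened compounds plus 3 SD, cut at about 44% in these data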
STAT1 blocker – reduces IFN-gamma driven STAT1 reporter signal; hit rate 0.35% among 200,000; inhibition, % at 5.5 µM; NIH 3T3 STAT1-luciferase reporter, luminescence;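 active means inhibition above a set limit, the mean inhibition across all tested compounds plus 3 SD, cut at about 34% in these data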
STAT1 activator – activators of IFN-gamma induced STAT1 signaling; NIH 3T3 STAT1-luciferase reporter, luminescence; 100% = IFN-gamma alone, no compound; hit rate 2.6% among 200,000; AID 932; activation (% of control), % at 5.5 µM;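 active means activation above the screen-wide mean activation plus 3 SD, cut at about 130% in these data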
NF-kB expr up – compounds increasing NF-kB expression in human neuronal cells; hit rate 1.6% among 190,000; fold change at 12.5 µM; NF-kB reporter expression; stronger effect = higher value; in the data active means fold change above about 3.3
Of the large screens only hits and unclear results are named; the others gave an inactive call.

Clc1ccccc1CSC1=NCCN1	none
CCc1nnc(NC(=O)CN2CCN(c3ccccc3F)CC2)s1	none
O=C(O)CSc1c(-c2cccs2)[nH]c2ccccc12	none
CCc1c(C)nc(SCC(=O)c2cccs2)c(C#N)c1C	STAT3 activator 149.4, STAT1 activator 136.4
O=C(N/N=C/c1cccs1)c1ccc2c(c1)OCO2	STAT1 activator 129
COc1ccc(/C=C/C(=O)c2ccc(O)cc2)cc1CN1CCOCC1	NF-kB expr up 3.7
O=C(Nn1cc(C(=O)Nc2ccccc2F)c2ccccc2c1=O)c1cnccn1	none
CC(=O)NC(=S)Nc1ccc(-c2nc3ccc(C)cc3s2)cc1	NF-kB expr up 3.7
O=C(Nc1ccc2c(c1)OCO2)Nc1ccc2c(c1)OCO2	APP 5'UTR act 136, STAT1 activator 141
COc1ccc(-c2nn3c(-c4ccccc4)nnc3s2)cc1	none
CCC(=O)Nc1ccc(NC(=O)c2cccc(OC)c2)nc1	STAT1 activator 129
CCCCS/C(N)=N/N=C/c1cc(C)ccc1O	none
O=c1c(Br)c(N2CCCCC2)cnn1-c1ccccc1	APP 5'UTR act 166, STAT1 activator 147, NF-kB expr up 3.9
CC(=O)c1sc(NC(=O)c2ccco2)nc1-c1ccccc1	none
Cn1cc(CN2CCc3c([nH]c4ccccc34)C2C2CCCCC2)cn1 (centres undefined)	none
O=C(NCCCc1ccccc1)c1ccccc1	STAT1 activator 129
Cc1ccc(/C=C/C(=O)c2ccc(C)cc2)cc1	none
Cc1ccc(C)c(NC(=O)c2nc(Cl)ccc2Cl)c1	none
Cc1ccc(S(=O)(=O)NC(C(=O)N2CCOCCOCCOCC2)c2ccccc2)cc1 (centres undefined)	none
Cc1ccccc1C(=O)N/N=C/c1ccccn1	STAT1 activator 136
CCCC(=O)Nc1nn(C)c2nc3c(C)cccc3cc12	none
Cc1cnc(Nc2nc3ccccc3o2)nc1C(=O)Nc1cccc(C(F)(F)F)c1	none
O=C(Cc1ccccc1)NN1C(=O)C2C3C=CC(C4CC34)C2C1=O (centres undefined)	none
CC1Cc2ccccc2N1C(=O)C1CCCN(S(=O)(=O)c2cccc3cccnc23)C1 (centres undefined)	none (no result: APP 5'UTR act)
O=C(N/N=C/c1ccc2c(c1)OCO2)c1cc(-c2ccccc2)nc2ccccc12	none
O=C(N/N=C/c1ccccn1)c1cccs1	STAT1 activator 132
CCCCSc1cnn(-c2ccccc2)c(=O)c1SCCCC	none
Cn1nnc2c(NCc3ccco3)nccc21	none
COc1ccccc1C(=O)O/N=C(\N)c1ccccc1Cl	STAT1 activator 139
CCSc1ccccc1C(=O)NCCc1ccccc1	none
Cc1ccc2oc(-c3ccc(NC(=O)c4cccnc4)cc3)nc2c1	APP 5'UTR act 225, STAT1 activator 144
COc1ccc2c(c1OC)C(=O)N(c1nccs1)C2	STAT1 activator 132
O=C1C(Cc2c[nH]c3ccccc23)NC(=S)N1Cc1ccccc1 (centres undefined)	none
Cc1ccc(-c2cc(C(F)(F)F)c(C#N)c(SCC(=O)O)n2)cc1	STAT3 activator 135.2
COc1ccc(NC2=Nc3ccccc3CC2)cc1	STAT1 activator 132.1, NF-kB expr up 3.72
O=C(Nc1cccc(-c2nc3ccccc3s2)c1)c1cccs1	STAT1 activator 140
O=C(Nc1ccc2oc(-c3ccccc3)nc2c1)c1cccs1	APP 5'UTR act 155, STAT1 activator 143
N/C(=N\OC(=O)c1ccccc1Cl)c1ccccc1	APP 5'UTR act 166, NF-kB expr up 7.7
Clc1ccc(-n2nnc(-c3cccnc3Cl)n2)cn1	STAT1 activator 133.7 (no result: STAT3 activator, STAT3 inh)
CS(=O)(=O)c1cnc2c(S(=O)(=O)c3ccccc3)cnn2c1N	none
CC12CC3(C)CC(C)(C1)CC(C(=O)NC(=S)N1CCCC1)(C2)C3	none
O=C(NCCc1ccccc1)c1ccccc1NC(=O)C1CCCO1 (centres undefined)	APP 5'UTR act 158, STAT1 activator 134, NF-kB expr up 3.4
COC(=O)c1ccc(OCC(=O)c2ccccc2)cc1	STAT1 activator 139, NF-kB expr up 4.1
Clc1ccc2nc(CSc3nc4ccccc4o3)cn2c1	none
Nc1nnnn1/N=C/c1ccc(O)cc1	none (no result: APP 5'UTR act)
O=C(Nc1ccc([N+](=O)[O-])cc1)Nc1ccc2c(c1)OCCO2	STAT1 activator 134, NF-kB expr up 4.5
O=C(/C=C/c1ccc(Cl)cc1Cl)N1CCc2ccccc21	STAT1 activator 141
O=C(c1cccs1)N(c1ccc(Br)cc1)C1C=CS(=O)(=O)C1 (centres undefined)	none
Cc1cc(C(=O)CSc2nnnn2C)c(C)n1-c1ccc2c(c1)OCCO2	STAT1 activator 137.5
Cc1ccc(C(=O)Nc2cnc3ccccn3c2=O)cc1	STAT1 activator 132
CN(C(=O)Nc1ccc(Cl)c(Cl)c1)c1ccccc1C(=O)O	none
O=C1C=C(Nc2ccccc2)C(=O)c2ccccc21	APP 5'UTR act 140, STAT1 activator 132, NF-kB expr up 8.2
CC(=O)c1cccc(NS(=O)(=O)c2ccc(N/C=C/C(=O)c3ccc(F)cc3)cc2)c1	none
Cc1ccc(C(=O)n2c(N)nc3ccccc32)cc1	STAT3 inh 103, STAT1 blocker 89
CC(C)c1ccc(/C=C/c2ccc(=O)n(C)n2)cc1	STAT1 activator 131, NF-kB expr up 7.5
Clc1ccc(N/N=C/c2cccnc2)cc1	none
O=C1CC(c2cccc(Br)c2)C2=C(COC2=O)N1 (centres undefined)	none
CCOC(=O)C1=NN(C(C)=O)C2(CC(=O)N(c3cccc(C)c3)C2=O)C1 (centres undefined)	none
O=C(O/N=C\c1ccc(N2CCOCC2)c([N+](=O)[O-])c1)c1ccccc1Cl	none
O=C(CCCC(=O)N/N=C\c1ccccn1)N/N=C\c1ccccn1	none
COC(=O)c1ccc(NC(=S)NCCC2=CCCCC2)cc1	none
COc1ccc(OCc2nc3ccccc3[nH]2)cc1	NF-kB expr up 4 (no result: APP 5'UTR act)
O=C(CSc1ccccn1)Nc1ccc2c(c1)C(=O)c1ccccc1C2=O	none
O=C(Nc1ccc2c(c1)CCC2)c1cnc(Cl)c(Cl)c1	APP 5'UTR act 149.0, STAT1 activator 134.9, NF-kB expr up 3.82
COc1ccc(Nc2nc3ccc(OC)cc3s2)cc1	STAT1 activator 130
Cc1ccc(N2C(=O)C(NC(=O)c3ccccc3)(C(F)(F)F)C3=C2CC(C)(C)CC3=O)cc1 (centres undefined)	NF-kB expr up 14
COc1cc(C(=O)N=c2sc3ccccc3n2C)cc(OC)c1OC	none
